From ChEMBL document CHEMBL1154251, “Yeast glycogen synthase kinase-3beta pathway inhibitors from an organic extract of Streptomyces sp” (J Nat Prod, 2009) come the findings set out here.

The target of experiment [1] is Glycogen synthase kinase-3 beta (Homo sapiens) (UniProt P49841). Put plainly: Inhibition of GSK3-beta expressed in H10075 yeast assessed as growth inhibition at 10 ug/disk after 72 hrs at 37 degreeC by disc diffusion method. In outline: (§1)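 Yeast gsk-3 null strain H10075 (mck1, mds1, mrk1, yol128c disrupted) carrying pKT10-GSK-3β. Grown 2 days at 37 °C in SC minus uracil broth, then seeded into SC minus uracil agar, pH 5.6. Samples on filter disks, screened at 20 µg/disk, actives retested down to 2.5 µg/disk. Plates held 72 h at both 25 and 37 °C. Zone of inhibition read; duplicates.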
Background: In agar diffusion tests the substance spreads into inoculated agar from a disc or well.

Experiment [2] shares this target. Put plainly: Inhibition of GSK3-beta expressed in H10075 yeast assessed as growth inhibition at 20 ug/disk after 72 hrs at 25 degreeC by disc diffusion method. In a few lines:
(§2)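 Yeast gsk-3 null strain H10075 (mck1 mds1 mrk1 yol128c disrupted) carrying cloned human GSK-3β on pKT10; grown 2 days at 37 °C in SC minus uracil, then seeded into SC minus uracil agar pH 5.6. Compounds applied on filter disks (20, 10, 5, 2.5 µg per disk); plates incubated 72 h at 25 and 37 °C; zone of inhibition diameter read; duplicate.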

Experiment [3] shares this target. Description: Inhibition of GSK3-beta expressed in H10075 yeast assessed as growth inhibition at 20 ug/disk after 72 hrs at 37 degreeC by disc diffusion method. In a few lines:
as §1

Experiment [4] has the same target. Description: Inhibition of GSK3-beta expressed in H10075 yeast assessed as growth inhibition at 2.5 ug/disk after 72 hrs at 24 degreeC by disc diffusion method.
Experiment [5] has the same target. Put plainly: Inhibition of GSK3-beta expressed in H10075 yeast assessed as growth inhibition at 5 ug/disk after 72 hrs at 37 degreeC by disc diffusion method. In outline:
as §2

Experiment [6] shares this target. Description: Inhibition of GSK3-beta expressed in H10075 yeast assessed as growth inhibition at 2.5 ug/disk after 72 hrs at 37 degreeC by disc diffusion method. In a few lines:
as §2

Experiment [7] shares this target. Description: Inhibition of GSK3-beta expressed in H10075 yeast assessed as growth inhibition at 10 ug/disk after 72 hrs at 24 degreeC by disc diffusion method.
Experiment [8] has the same target. Description: Inhibition of GSK3-beta expressed in H10075 yeast assessed as growth inhibition at 5 ug/disk after 72 hrs at 24 degreeC by disc diffusion method.

Active and inactive are the calls of the source. The rule behind the calls is not given here.

Glycogen synthase kinase-3 beta (Homo sapiens), sequence (P49841 whole entry, looked up, the tested form may be a part): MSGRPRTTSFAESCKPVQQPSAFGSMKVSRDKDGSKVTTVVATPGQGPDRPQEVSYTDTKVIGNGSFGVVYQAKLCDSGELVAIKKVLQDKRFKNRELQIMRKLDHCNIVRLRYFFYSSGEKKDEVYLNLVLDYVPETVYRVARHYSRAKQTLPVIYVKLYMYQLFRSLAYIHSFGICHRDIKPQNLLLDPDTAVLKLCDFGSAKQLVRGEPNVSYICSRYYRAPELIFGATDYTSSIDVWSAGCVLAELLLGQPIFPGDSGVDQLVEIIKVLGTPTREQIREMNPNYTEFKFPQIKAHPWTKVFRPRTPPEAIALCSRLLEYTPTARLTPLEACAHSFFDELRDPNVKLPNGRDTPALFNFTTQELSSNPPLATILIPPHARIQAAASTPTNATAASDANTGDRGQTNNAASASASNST

As to `Cn1sc(=O)n(Cc2ccccc2)c1=O`, the inhibition zone (IZ) in experiment [1] was found to be 10 mm; in experiment [2] it was 10 mm; in experiment [3], 11 mm; in experiment [5], 9 mm; in experiment [7], 9 mm; in experiment [8] it was 8 mm. Also, the “inhibition zone (IZ)” value in experiment [4] and in experiment [6] was “inactive” each time.
For `CC/C=C(\C)C(=O)CC(O)CC1CC(=O)NC(=O)C1` (stereo not given), the inhibition zone (IZ) in experiment [1] was determined as 34 mm; in experiment [2], 10 mm; in experiment [3], 38 mm; in experiment [5] it was 30 mm; in experiment [6] it was 28 mm. The “inhibition zone (IZ)” value in experiment [4], in experiment [7] and in experiment [8] was “inactive” throughout.
On to `C[C@@H]1C[C@@H]([C@H](O)CC2CC(=O)NC(=O)C2)C(=O)[C@@H](C)C1`, for which the inhibition zone (IZ) in experiment [2] was determined as 36 mm; in experiment [4], 25 mm; in experiment [5], 48 mm; in experiment [6], 42 mm; in experiment [7] it was 33 mm; in experiment [8] it was 30 mm.
`C[C@H]1C[C@H](C)C(=O)[C@@H]([C@H](O)CC2CC(=O)NC(=O)C2)C1`: the inhibition zone (IZ) is 25 mm in experiment [1]; 22 mm in experiment [2]; 33 mm in experiment [3]; 15 mm in experiment [5]; 16 mm in experiment [7]; 12 mm in experiment [8]. In addition, the “inhibition zone (IZ)” value in experiment [4] and in experiment [6] was “inactive” in each case.
